Screening data (PubChem BioAssay)
Most compounds without a hit are left out; they make up all but 9.4% or so of the library.
CSC inhib = blocks cancer stem cells. inhibition, % at 7.5 µM. cancer stem cell-like cells viability, luminescence. actives 1.1% (n = 300,000); in the data active means inhibition above about 75%; inconclusive means no clear call, values can overlap the other calls; tested in HMLE shEcad cells
L major viab = inhibitors of Leishmania major promastigote growth. Leishmania major promastigotes, resazurin fluorescence viability. inhibition, % at 10 µM. actives 9% (n = 200,000). AID 1063; in the data active means inhibition above about 50%;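 further: promastigotes grown with compound for 44 hours at 28 °C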
Mdm2-MdmX inh = disrupts the human Mdm2-MdmX interaction; SaOS-2 split-luciferase Mdm2/MdmX complementation, luminescence; AID 485346; inhibition, % at 8 µM; O15151+Q00987; actives 3% (n = 330,000);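 active means inhibition of at least 50% at 8 µM in the primary screen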
Target sequence (O15151 whole entry, looked up): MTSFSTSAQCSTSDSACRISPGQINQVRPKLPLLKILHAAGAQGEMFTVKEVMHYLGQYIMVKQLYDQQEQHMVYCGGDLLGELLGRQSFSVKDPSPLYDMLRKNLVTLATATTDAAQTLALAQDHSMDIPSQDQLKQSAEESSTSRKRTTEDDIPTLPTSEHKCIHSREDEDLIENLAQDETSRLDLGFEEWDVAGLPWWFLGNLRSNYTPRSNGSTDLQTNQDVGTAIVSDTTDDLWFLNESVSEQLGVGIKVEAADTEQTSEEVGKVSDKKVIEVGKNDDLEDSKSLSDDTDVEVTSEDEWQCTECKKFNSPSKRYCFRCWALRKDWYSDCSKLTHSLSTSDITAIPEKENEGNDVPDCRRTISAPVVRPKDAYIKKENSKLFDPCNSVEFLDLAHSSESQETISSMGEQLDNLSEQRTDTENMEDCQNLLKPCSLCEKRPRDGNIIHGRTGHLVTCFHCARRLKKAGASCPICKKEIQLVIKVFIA
Target sequence (Q00987 whole entry, looked up): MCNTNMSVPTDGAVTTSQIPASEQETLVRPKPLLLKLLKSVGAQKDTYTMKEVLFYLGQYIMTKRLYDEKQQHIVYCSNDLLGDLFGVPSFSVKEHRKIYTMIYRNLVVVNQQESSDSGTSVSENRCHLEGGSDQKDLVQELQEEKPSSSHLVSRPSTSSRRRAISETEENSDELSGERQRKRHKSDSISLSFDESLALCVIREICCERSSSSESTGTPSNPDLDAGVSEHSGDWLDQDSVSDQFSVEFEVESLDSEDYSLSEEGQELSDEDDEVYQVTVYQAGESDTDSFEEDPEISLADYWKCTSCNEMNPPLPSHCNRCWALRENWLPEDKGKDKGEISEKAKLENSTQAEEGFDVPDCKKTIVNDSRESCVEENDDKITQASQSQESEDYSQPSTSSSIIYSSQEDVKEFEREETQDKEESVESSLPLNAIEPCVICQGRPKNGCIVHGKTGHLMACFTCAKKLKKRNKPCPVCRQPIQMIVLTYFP
SKKanGAS inh = SKKanGAS growth inhibition. S. pyogenes SKKanGAS, kanamycin growth, BacTiter-Glo, 6 h. inhibition, % at 7.5 µM. actives 1.3% (n = 300,000). AID 1662;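 active means mean replicate score, as percent of positive control median, at least 50; inconclusive means mean below 50 but one replicate at or above 50; inactive means mean and every replicate below 50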;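 further: strain carries kanamycin resistance gene driven by streptokinase promoter and grows in 40 µg/ml kanamycin; loss of luminescence reflects streptokinase promoter inhibition or plain growth inhibition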
Beta apoptosis = beta cell apoptosis inhibition; INS-1E cytokine-induced death, ATP luminescence, 48 h; percent of positive-control rescue, neutral wells zero; actives 0.8% (n = 300,000); protection from apoptosis, % (concentration not given with the values);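 active means Every replicate reaches about 75%, or at least half do and their mean reaches it too, limit read from the data; inconclusive means At least half of replicates reach the limit but their mean does not; inactive means Under half of replicates reach the limit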;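 further: higher means more ATP so stronger rescue from cytokine killing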
T cruzi repl = blocks replication of Trypanosoma cruzi; T. cruzi beta-gal in NIH3T3, luminescence, 90 h; AID 1885; actives 1.4% (n = 300,000); inhibition, % (no concentration beside the values);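 active means mean inhibition across valid replicates above about 55%, limit read from the data; inconclusive means mean below that limit but half or more replicates reach it; inactive means mean below it, under half of replicates reach it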;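 further: signal also drops with host cell toxicity which is not excluded here; higher percent means less beta-gal luminescence so fewer parasites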
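Assay system: NIH/3T3 host cells with β-galactosidase reporter T. cruzi; input: 5,000 host fibroblasts per well; compound: single 50 nL compound addition per well in DMSO; timing: ≥90 h infection period, 3 h prior cell attachment; measured by: GalScreen β-gal luminescence, detergent lysis, 60 min; evaluation: percent inhibition of parasite-derived β-gal signal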
Of the large screens only hits and unclear results are named; the others gave an inactive call.

O=C(CN1CCCC1)NC12CC3CC(CC(C3)C1)C2	L major viab 51
CN1CCN(CCCCOc2ccccc2C=O)CC1	L major viab 100
COc1cccc(CN2CCSCC2)c1OC	none (no result: L major viab)
CCOC(=O)c1ccc(NC(=S)N(CCN2CCCCCC2)Cc2cccs2)cc1	L major viab 96
N#C/C(=C\C1CC=CCC1)c1nc2ccccc2[nH]1 (stereo unspecified)	L major viab 95
COc1ccc(NC(=O)[C@@H]2CC=C[C@@H]3CCN(C4CCCCC4)C(=O)[C@@H]32)cc1	none (no result: L major viab)
Cc1ccc(-c2csc(Cc3nc(-c4ccc5c(c4)CCC(=O)N5)cs3)n2)cc1	SKKanGAS inh 71 (no result: L major viab)
COc1ccc(C(=O)NC(=S)Nc2cc(C)ccn2)cc1[N+](=O)[O-]	L major viab 62
CCOc1cc(/C=C2\NC(=O)NC2=O)ccc1OC(C)C(=O)O (stereo unspecified)	none (no result: L major viab)
O=[N+]([O-])c1cccc(CNC2CCCCCC2)c1	L major viab 86
O=C(OCC(=O)N1CCOCC1)c1ccc(Cl)cc1[N+](=O)[O-]	none (no result: L major viab)
COc1cccc(/C=N/NC(N)=S)c1OCc1ccccc1Cl	T cruzi repl 59
CCOC(=O)c1ccc(NC(=O)COc2ccccc2CNC2CCCC2)cc1	L major viab 100
CCOc1ccc(-n2c(C)cc(/C=N/N(C)C)c2C)cc1	T cruzi repl 56
Cn1c(=O)c(C(=O)COC(=O)c2cc(-c3ccco3)nc3ccccc23)c(N)n(Cc2ccccc2)c1=O	L major viab 98.7
Cc1cc(C)nc(SCC(=O)c2ccc(F)cc2)n1	none (no result: L major viab)
CCC(=C(c1ccc(OC)cc1)c1ccc(OC)cc1)c1cn(CC(O)CN2CCN(C)CC2)c2ccccc12 (stereo unspecified)	CSC inhib 107, L major viab 100 (no result: Mdm2-MdmX inh, SKKanGAS inh, T cruzi repl)
CCOc1ccc(/C=N/n2cc(-c3ccccc3)[nH]c2=S)cc1	T cruzi repl 73
Fc1ccc2[nH]c3c(N4CCN(c5ccccc5)CC4)ncnc3c2c1	Beta apoptosis 89
Cn1c2cc(C#N)sc2c2cnn(Cc3ccc(F)cc3)c(=O)c21	none (no result: L major viab, SKKanGAS inh, T cruzi repl)
CCOC(=O)CN=C/C(C(=O)Nc1nccs1)=C(/C)O	none (no result: CSC inhib)
CC1CN(C2CCN(S(=O)(=O)Cc3ccccc3)CC2)CC(C)O1 (stereo unspecified)	L major viab 91
Cc1cc(=O)oc2cc(OCc3ccc(C(=O)OCC(=O)Nc4ccc(N(C)C)cc4)cc3)ccc12	none (no result: CSC inhib, Beta apoptosis)
COC(=O)c1ccc(OC)c(CN2CCCN(Cc3ccc(F)cc3)S2(=O)=O)c1	T cruzi repl 56.9 (no result: L major viab)
CC(=O)Nc1ccc(NS(=O)(=O)c2ccc(-c3cnc(C4CC4)o3)cc2)cc1	none (no result: CSC inhib, L major viab, Beta apoptosis)
CCC(C)NCCOCCOc1ccc(C)cc1OC (stereo unspecified)	none
C=CCC1(CC=C)CCCN1C(=O)c1cc(COc2ccc(C)nc2)on1	Beta apoptosis 105, T cruzi repl inconclusive (no result: L major viab)
O=C1CN(C(=O)c2ccc(Br)o2)C(c2ccccc2)c2cc(Br)ccc2N1 (stereo unspecified)	L major viab 69
O=C(O)CCS(=O)(=O)c1nc(-c2cccs2)cc(C(F)(F)F)n1	none
Cc1ccc(NS(=O)(=O)c2cccc(C(=O)NNC(=O)c3ccco3)c2)c(C)c1	none (no result: L major viab)
c1csc(-c2csc3nc(CN4CCOCC4)nc(NCc4ccc5c(c4)OCO5)c23)c1	SKKanGAS inh 57, T cruzi repl 57
CCCc1cc(=O)oc2c3c(c4c(c12)OC(C)(C)C=C4)OC(C)C(C)C3O (stereo unspecified)	T cruzi repl 55 (no result: L major viab)
COc1ccc(-c2cc(C(F)(F)F)n3nc(C(=O)NCCCN4CCOCC4)cc3n2)cc1	L major viab 57
O=[N+]([O-])/C=C/c1cn(Cc2ccccc2)c2ccccc12	L major viab 96
COc1ccc(C(=O)OCC(=O)c2c[nH]c3ccccc23)c(OC)c1	none (no result: L major viab, SKKanGAS inh, T cruzi repl)
N#CC1=C(N)NC(SCC(=O)Nc2ccccc2)=C(C#N)C12CCCCC2	L major viab 77
O=C(c1ccc2c(c1)OCO2)C1CCCN(C2CCN(CCc3ccccc3)CC2)C1 (stereo unspecified)	L major viab 98, T cruzi repl 69
CCC1CCCCN1C(=O)CCNS(=O)(=O)c1ccc2c(c1)oc(=O)n2C (stereo unspecified)	none (no result: L major viab)
COc1cccc(C(=O)N2CCN(CCCc3ccccc3)CC2)c1OC	L major viab 93 (no result: SKKanGAS inh, T cruzi repl)
O=C(Nc1nnc(-c2ccc3c(c2)CCCC3)o1)C1CCCCC1	SKKanGAS inh 81 (no result: CSC inhib, Beta apoptosis)
CCOc1ccc(OCC)c(NC(=O)CN2CCN(c3cc(C)ccc3C)CC2)c1	T cruzi repl 70
Cc1ccc2c(c1)C(c1ccccc1)N(C(=O)c1ccc(Br)o1)CC(=O)N2 (stereo unspecified)	L major viab 95
O=C(c1cccc(F)c1)N1CCN(CC2CC3C=CC2C3)CC1 (stereo unspecified)	L major viab 85 (no result: SKKanGAS inh, Beta apoptosis, T cruzi repl)
CCOC(=O)c1c(NC(=O)CSc2ncnc3ccccc23)sc(C(C)=O)c1C	L major viab 80 (no result: SKKanGAS inh)
COc1ccccc1NC(=O)NC1CC(=O)N(c2ccc3c(c2)OCCO3)C1 (stereo unspecified)	none (no result: L major viab, Beta apoptosis)
CCC(C)C(NC(=O)C1CCC(C)CC1)C(=O)NC(CCSC)C(=O)OC (stereo unspecified)	L major viab 68
CN(C)c1ccsc1C(=O)NNS(=O)(=O)c1ccc(Cl)cc1	none (no result: L major viab)
CC1(c2ccccc2)NC(=O)N(CC(=O)Nc2ccccc2C(=O)N2CCCCC2)C1=O (stereo unspecified)	none (no result: L major viab)
CCN1/C(=C/c2ccc3cc(C)ccc3[n+]2CC)Sc2cc(C)ccc21	L major viab 100.5 (no result: CSC inhib, Mdm2-MdmX inh, SKKanGAS inh, Beta apoptosis, T cruzi repl)
COc1ccc(C(=O)NC(=S)NNC(=O)c2ccc(C)cc2)cc1	SKKanGAS inh 83 (no result: L major viab)
CC(C)CN(C(=O)COc1ccc(C(C)(C)C)cc1)C1CCS(=O)(=O)C1 (stereo unspecified)	none (no result: L major viab)
CCn1cc(C(=O)O)c(=O)c2cc(F)c(N3CCN(S(=O)(=O)c4ccc5c(c4)OCCO5)CC3)cc21	SKKanGAS inh 60
Nc1ncc(Br)cc1S(=O)(=O)NCCC(=O)Nc1cccc(Cl)c1	L major viab 64
COc1ccc(C2=NN(CN3C(=O)C(=O)c4ccccc43)C(c3cccc([N+](=O)[O-])c3)C2)cc1 (stereo unspecified)	none (no result: L major viab)
O=C(NCC(c1cccs1)N1CCOCC1)c1cccc([N+](=O)[O-])c1 (stereo unspecified)	none
O=C(Nc1cccnc1)c1cc(-c2cccc(Br)c2)nc2ccccc12	none (no result: L major viab)
Cc1cc2cc(CNC(=S)NCc3ccccc3)ccc2n1C	none
Cc1ccc(C(=O)N2CCOCC2)cc1Cl	SKKanGAS inh inconclusive
CCOc1ccc(C(=O)NC(=S)Nc2ccccc2OC)cc1[N+](=O)[O-]	none
Cc1ccc2sc(N3CCN(C(=O)c4ccc([N+](=O)[O-])o4)CC3)nc2c1C	T cruzi repl 59 (no result: L major viab, Beta apoptosis)
COc1ccc(CCNC(=O)CC(NC(=O)c2ccccc2Cl)c2ccccc2)cc1 (stereo unspecified)	L major viab 74.7
O=C1CN(C(=O)c2ccccc2F)C(c2ccccc2)c2cc(F)ccc2N1 (stereo unspecified)	none (no result: L major viab)
COc1cc([N+](=O)[O-])cc(/C=N/N(CCC#N)C(C)=O)c1O	none
